Screening results as filed in PubChem.
An excerpt weighted towards active compounds, which were near 2.3% of everything screened.
ZTA counter: counter-screen for EBNA-1 inhibitors: inhibitors of Epstein-Barr virus ZTA; inhibition, % at 11 µM; AID 2234; P03206; actives 0.15% (n = 320,000); ZTA-DNA binding, fluorescence polarization; in the data active = inhibition above about 33%
GPR7 antag: GPR7 receptor antagonists, primary screen, cell-based, fluorescence, single concentration; GPR7-expressing cells, fluorescence antagonist assay; inhibition, % at 4.4 µM; actives 1.1% (n = 290,000); AID 1861, 2009; in the data active = inhibition above about 16%, passing the limit was not always enough;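 note: cells stimulated with the agonist NPW; 0% = agonist with vehicle and 100% = vehicle without agonist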
Target sequence (P48145 whole entry, looked up): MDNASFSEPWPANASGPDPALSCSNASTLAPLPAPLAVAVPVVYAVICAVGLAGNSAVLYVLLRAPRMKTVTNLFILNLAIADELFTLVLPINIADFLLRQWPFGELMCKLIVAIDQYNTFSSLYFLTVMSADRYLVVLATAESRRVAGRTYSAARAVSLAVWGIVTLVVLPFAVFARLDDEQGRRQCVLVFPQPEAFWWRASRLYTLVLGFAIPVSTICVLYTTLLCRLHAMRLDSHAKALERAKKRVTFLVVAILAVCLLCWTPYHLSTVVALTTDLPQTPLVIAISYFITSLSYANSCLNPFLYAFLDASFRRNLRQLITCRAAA
HCV NS3 hel inh: inhibitors of HCV NS3 helicase, primary screen, biochemical, Cy5 molecular beacon fluorescence. Hepatitis C virus NS3 helicase. NS3 helicase DNA unwinding. inhibition, % at 10.9 µM. actives 0.56% (n = 290,000). AID 1800, 2009;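 active = inhibition above the mean of all tested compounds plus 3 SD, set per campaign, cut at about 35% in these data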;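 note: 0% = DMSO wells and 100% = thioflavine S control wells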
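Compound dosing – single dose, 10.9 µM nominal final, DMSO 0.8% final · System – NS3 helicase fragment of HCV · Buffer or medium – MOPS pH 6.5, MgCl2, DTT, Tween20, BSA · Signal – Cy5 beacon fluorescence read at start and 1 h · Also added – annealed dual-labelled DNA beacon duplex, ATP-started · Schedule – 1 h at 25 °C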
EBNA-1 inh: EBNA-1 DNA-binding inhibitors, primary screen, biochemical, fluorescence polarization. actives 0.34% (n = 300,000). inhibition, % at 14.8 µM. AID 1950, 2009; in the data active = inhibition above about 28%
HCV core dimer: inhibitors of HCV core protein dimerization, primary screen, biochemical, TR-FRET, high-throughput; TR-FRET GST/Flag-core106 dimerization, 1536-well; inhibition, % at 5 µM; actives 0.33% (n = 300,000);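 active = inhibition above the mean of all tested compounds plus 3 SD, set per screening campaign, cut at about 45% in these data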
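test system = GST/Flag-tagged HCV core106 proteins | probe or stimulus = Eu donor and XL665 acceptor anti-tag antibodies | times = compound-protein-antibody incubation 4 h at 22.5 °C | signal = TR-FRET, excitation 340 nm, emission 617 and 671 nm | measure = percent inhibition of core106 dimerization signal | controls = wells lacking GST-core106 and wells with excess unlabelled core106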
EBV gp42 block: Epstein-Barr virus gp42 inhibitors, primary screen, biochemical, uHTS, fluorescence polarization. Glycoprotein 42 (Epstein-Barr virus (strain AG876)), Q1HVG2. Fluorescence polarization binding assay, mP read-out. inhibition, % (tested at 21.74 µM). actives 0.42% (n = 220,000). AID 1085, 2008; in the data active = inhibition above about 50%
Target sequence (Q1HVG2 whole entry, looked up): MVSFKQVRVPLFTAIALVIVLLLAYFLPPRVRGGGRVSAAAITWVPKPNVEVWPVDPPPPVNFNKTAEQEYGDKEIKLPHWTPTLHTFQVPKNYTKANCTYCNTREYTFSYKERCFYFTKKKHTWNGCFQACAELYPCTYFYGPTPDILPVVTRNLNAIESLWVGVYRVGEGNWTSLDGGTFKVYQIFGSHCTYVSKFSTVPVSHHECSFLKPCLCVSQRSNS
An asterisk follows results filed as active; / = no result given.

SMILES	ZTA counter	GPR7 antag	HCV NS3 hel inh	EBNA-1 inh	HCV core dimer	EBV gp42 block
COc1ccc2oc(C(=O)Nc3nc(-c4ccccn4)cs3)c(C)c2c1	1.9	/	/	0.0	55.7*	/
CCCCCn1c(N)c(-c2nc3ccccc3o2)c2c([N+](=O)[O-])nn(CC)c(=O)c21	-11.8	-1.9	7.5	-9.6	0.4	54.9*
Cc1cc(C)c(NC(=O)Cn2nnc(C(=O)NCc3ccc4c(c3)OCO4)c2N)c(C)c1	17.2	-10.9	-11.0	3.7	16.6	/
CCOc1ccccc1N1Cc2ccccc2C1	-5.3	-4.7	9.5	5.3	53.6*	-8.6
CN(C)/C=C1/C(=O)N(c2ccc([N+](=O)[O-])cc2)N=C1c1ccccc1	-0.5	-8.8	18.9	6.5	2.0	-12.1
COc1ccc(-n2c(-c3ccccc3)nc(=S)c3c2CCCC3)cc1	13.7	2.3	-0.9	5.3	77.1*	-18.6
O=C(NCCc1ccc2c(c1)OCO2)C1CCN(S(=O)(=O)c2ccc(Cl)cc2)CC1	7.6	-7.8	-2.0	7.0	2.9	-21.8
CCCS(=O)(=O)c1ccc(COC(=O)c2ccc(NC(C)=O)cc2)cc1	0.0	-5.7	-13.6	-4.9	-1.9	-6.6
CC(C)C(CCNC1CCN(C)CC1)c1ccc(Cl)cc1 (centres undefined)	-5.6	32.7	-30.5	-3.9	-0.3	/
Cc1ccc2nc(-c3ccc(NC(=O)COC(=O)c4ccc(Br)o4)cc3)sc2c1	4.4	-7.6	2.6	35.2*	10.7	-3.4
O=C(NC1CCCCC1)c1ccc(-c2cccc([N+](=O)[O-])c2)o1	6.3	-15.9	-0.9	2.3	3.0	/
CNC(=O)c1ccc(Nc2nnc(-c3ccc(C(N)=O)cc3)c3ccccc23)cc1	0.1	-3.4	-5.8	-8.0	5.9	/
CCN(CC)c1ccc2cc(C(=O)NNC(=O)c3ccc(S(=O)(=O)N4CCCCC4)cc3)c(=O)oc2c1	6.4	8.9	4.7	4.4	-5.2	173.6*
CCSc1nc2sc3c(c2c2nnc(SCC(=O)NCc4ccco4)n12)CCCC3	-10.8	-8.9	14.5	-2.7	58.5*	/
CC(=O)Nc1ccc(S(=O)(=O)N2c3ccccc3C(C)=CC2(C)C)cc1	-15.6	22.3*	-3.8	6.5	-0.8	-8.2
CCCCN(C(=O)Cc1coc2cc(C)c(C)cc12)c1c(N)n(Cc2ccccc2)c(=O)[nH]c1=O	-17.3	/	/	1.5	-0.1	/
CNC(=O)c1c(C)[nH]c(=S)c(C#N)c1-c1ccco1	6.9	-11.2	18.9	4.4	2.7	-12.0
C/C(CC(=O)Nc1ccc(Cl)c(C(F)(F)F)c1)=N\NC(=O)c1cccc(O)c1	18.9	-4.3	8.0	8.2	3.2	3.1
CCCCNc1ccc2c3c(cccc13)C(=O)N(CCCC)C2=O	/	37.0*	-14.9	/	/	180.7*
COc1ccc2oc(=O)c(C(=O)NCc3ccccc3)cc2c1	14.3	2.9	1.2	9.1	-1.2	/
N#Cc1nc(COc2ccccc2)oc1NCCN1CCOCC1	9.2	4.2	4.2	5.4	-1.6	-20.6
O=[N+]([O-])c1cccc(-c2nnc(-c3ccccc3)o2)c1	-14.3	2.7	0.8	24.6	3.6	-18.6
CCCCS(=O)(=O)/C=C\C=C/S(=O)(=O)CCCC	-6.2	40.3*	-6.2	9.6	-4.9	-25.4
COc1cccc(OC)c1-c1nn2c(-c3cc(-c4ccccc4)n[nH]3)nnc2s1	165.3*	-3.6	-2.0	59.5*	54.2*	-138.9
O=C(c1ccccc1)C1CCN(C(=O)c2ccco2)CC1	9.2	-0.4	-3.7	-0.6	1.1	/
SMILES	ZTA counter	GPR7 antag	HCV NS3 hel inh	EBNA-1 inh	HCV core dimer	EBV gp42 block
CCCOc1ccc2cc(C(=O)NCc3ccccc3)c(=O)oc2c1	11.3	-9.1	-0.8	9.2	58.3*	/
Cc1ccccc1NC(=O)CN1C(=O)N/C(=C\c2ccc(N3CCOCC3)c(F)c2)C1=O	6.6	-11.0	-11.8	55.6*	-2.6	-19.5
O=C(CC1C(=O)NCCN1Cc1c(F)cccc1Cl)NC1CCCC1 (centres undefined)	5.1	-4.9	11.4	-11.3	-1.1	-0.8
CN=c1scc(-c2ccccc2F)n1/N=C/c1ccc(O)c(O)c1O	/	-10.8	23.1	/	/	1.5
COc1ccc(NC(=O)COC(=O)CCNS(=O)(=O)c2ccc(Cl)cc2)cc1	-11.1	-9.9	-18.8	0.7	-5.9	-14.8
CC(=O)Nc1ccc2ccccc2c1	3.6	7.4	-5.9	-13.5	0.6	-0.2
CN(C)/C(=N\S(=O)(=O)c1ccccc1)c1ccc(F)cc1	-8.6	0.2	4.3	-6.8	-13.3	/
O=C(NNc1ccccc1)Nc1ccccc1F	12.1	-12.5	1.5	8.3	6.5	/
O=C(O)c1ccccc1C1=Nc2ccc(O)cc2Oc2cc(O)ccc21	0.8	17.8	-1.1	-0.8	-5.3	84.4*
Cc1cc(C)cc(NC(=O)N2CCN(C/C=C/c3ccccc3)CC2)c1	-19.7	-8.3	-7.8	-8.4	2.4	-13.2
Cc1ccc(S(=O)(=O)N(C)c2ccc(OCC(=O)Nc3nc(-c4ccccc4)cs3)cc2)cc1	1.8	-1.2	5.3	0.8	30.2	-25.0
COC(=O)CN1C(C)=Nc2ccc(C)cc2C1c1ccccc1 (centres undefined)	-1.0	9.0	-1.5	-2.8	-1.9	-3.2
N#CC1(NC(=O)COC(=O)/C=C/c2ccc3ccccc3n2)CCCCC1	14.1	-9.8	4.4	7.8	48.3*	/
CC1(C)C(/C=C/C=C/C=C/C=C2\N(CCCCS(=O)(=O)O)c3ccc4ccccc4c3C2(C)C)=[N+](CCCCS(=O)(=O)[O-])c2ccc3ccccc3c21	60.9*	/	/	50.7*	68.5*	/
O=C(N/N=C/c1cc(Cl)cc([N+](=O)[O-])c1O)NC12CC3CC(CC(C3)C1)C2	15.6	-4.3	15.4	-0.9	-66.8	52.2*
Cc1ccc(S(=O)(=O)n2c([N+](=O)[O-])cnc2C)c(C)c1C	7.3	3.8	-6.2	-3.8	-5.0	12.1
O=C(COc1ccccc1)Nc1ccc(S(=O)(=O)N2CCCC2)cc1	-0.8	16.8*	9.6	10.4	9.1	-18.1
COc1ccc(-n2c(C)cc(/C=C3/SC(=S)N(C)C3=O)c2C)cc1	1.6	-12.2	2.2	-5.5	-7.9	60.8*
CN(CC(=O)Nc1ccccc1C(F)(F)F)C(=O)c1ccc(-c2ccc(Cl)cc2)o1	3.2	/	/	2.3	5.5	/
O=[N+]([O-])c1cc(CN2CCCC2)ccc1Sc1ccc(Cl)cc1	4.5	4.9	-34.5	1.9	-2.8	3.8
CCOC(=O)N1CCC(Nc2nc3ccccc3nc2NS(=O)(=O)c2ccc(Cl)cc2)CC1	9.9	-19.4	4.5	1.1	14.5	53.5*
